According to ChEMBL document CHEMBL1123563, “New antifilarial agents. 1. Epoxy sulfonamides and ethynesulfonamides” (J Med Chem, 1987):
The source made the active and inactive calls.

Experiments:
[1] = Antifilarial activity against Molinema dessetae in vivo in Proechimys oris the natural host at a dose of 200 mg/kg subcutaneously once a day for 5 days. Value is expressed as number of infected P. oris.; type: functional; settings: route subcutaneous
Outline: (§1)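 Proechimys oris of both sexes were each infected with 200 infective larvae dissected from Aedes aegypti mosquitoes. Microfilaremia was checked, and the rodents were treated 150–180 days post-infection. Compound was given subcutaneously as a 1% carboxymethylcellulose suspension once daily for 5 consecutive days. Microfilaremia was followed for 6 weeks, then adult male and female worms were counted at autopsy. A compound was scored active if no males and ≤1.6 females were found (p = 0.12).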

[2] = Antifilarial activity against Molinema dessetae in vivo in Proechimys oris the natural host at a dose of 50 mg/kg subcutaneously once a day for 5 days. Value is expressed as number of infected P. oris.; type: functional; settings: route subcutaneous; outline: as §1
molinema dessetae [3] = test: Antifilarial activity against Molinema dessetae in vivo against female adult worms at a dose of 200 mg/kg subcutaneously once a day for 5 days; Active; type: functional, organism-based; design: dose 200 mg/kg; outline: as §1
molinema dessetae [4] = test: Effective concentration of compound necessary to kill 90% of infective larvae of Molinema dessetae after 7 days was determined in vitro; Value ranges from 100-500; type: functional
Outline: (§2)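 Infective larvae from the intermediate host were decontaminated and held 20 per 1.5 mL in a biphasic medium: L929 feeder layer with RPMI and fetal calf serum (90:10), plus penicillin and streptomycin. Compound solutions at several concentrations were made in DMSO, and 10 μL of each was added. After 7 days, survival was corrected by control, in duplicate runs. EC ranges are given in μM.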

molinema dessetae [5] = test: Antifilarial activity against Molinema dessetae in vivo against male adult worms at a dose of 50 mg/kg subcutaneously once a day for 5 days; Inactive; type: functional, organism-based; design: dose 50 mg/kg; outline: as §1
molinema dessetae [6] = test: Antifilarial activity against Molinema dessetae in vivo against male adult worms at a dose of 200 mg/kg subcutaneously once a day for 5 days; Active; type: functional, organism-based; design: dose 200 mg/kg; outline: as §1
[7] = Effective concentration of compound necessary to kill 50% of infective larvae of Molinema dessetae after 7 days was determined in vitro; Value ranges from 20-100; type: functional; outline: as §2
[8] = Antifilarial activity against Molinema dessetae in vivo in Proechimys oris the natural host at a dose of 40 mg/kg subcutaneously once a day for 5 days. Value is expressed as number of infected P. oris.; type: functional; settings: route subcutaneous
[9] = Effective concentration of compound necessary to kill 50% of infective larvae of Molinema dessetae after 7 days was determined in vitro; Value ranges from 100-500; type: functional; outline: as §2
molinema dessetae [10] = test: Antifilarial activity against Molinema dessetae in vivo against male adult worms at a dose of 40 mg/kg subcutaneously once a day for 5 days; Active; type: functional, organism-based; design: dose 40 mg/kg
molinema dessetae [11] = test: Antifilarial activity against Molinema dessetae in vivo against female adult worms at a dose of 40 mg/kg subcutaneously once a day for 5 days; Active; type: functional, organism-based; design: dose 40 mg/kg
[12] = Effective concentration of compound necessary to kill 50% of infective larvae of Molinema dessetae after 7 days was determined in vitro; type: functional
molinema dessetae [13] = test: Antifilarial activity against Molinema dessetae in vivo against male adult worms at a dose of 1000 mg/kg subcutaneously once a day for 5 days; Active; type: functional, organism-based; design: dose 1000 mg/kg
molinema dessetae [14] = test: Antifilarial activity against Molinema dessetae in vivo against female adult worms at a dose of 1000 mg/kg subcutaneously once a day for 5 days; Active; type: functional, organism-based; design: dose 1000 mg/kg
molinema dessetae [15] = tested on: molinema dessetae;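 further: in vitro assay on infective-stage larvae, EC90 being the concentration lethal to 90% of larvae after 7 days of exposure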
[16] = Antifilarial activity against Molinema dessetae in vivo in Proechimys oris the natural host at a dose of 1000 mg/kg subcutaneously once a day for 5 days. Value is expressed as number of infected P. oris.; type: functional; settings: route subcutaneous

SMILES	Activity [1]	Activity [2]	Activity (molinema dessetae [3])	EC90 (molinema dessetae [4])	Activity (molinema dessetae [5])	Activity (molinema dessetae [6])	EC50 [7]	Activity [8]	EC50 [9]	Activity (molinema dessetae [10])	Activity (molinema dessetae [11])	EC50 [12]	Activity (molinema dessetae [13])	Activity (molinema dessetae [14])	EC90 (molinema dessetae [15])	Activity [16]
CN(C)S(=O)(=O)[C@@H]1O[C@H]1c1ccccc1	2	2	Active	500 µM	inactive	Active	100 µM									
Cc1ccc(C(=O)Nc2ccc(S(=O)(=O)O)c3cc(S(=O)(=O)O)cc(S(=O)(=O)O)c23)cc1NC(=O)c1cccc(NC(=O)Nc2cccc(C(=O)Nc3cc(C(=O)Nc4ccc(S(=O)(=O)O)c5cc(S(=O)(=O)O)cc(S(=O)(=O)O)c45)ccc3C)c2)c1 [SURAMIN]				500 µM				2	500 µM	Active	Active					
C[C@@H]1O[C@@H]1P(=O)([O-])[O-].[Na+].[Na+] [PHOSPHOMYCIN DISODIUM]												> 500 µM	Active	Active	> 500 µM	2
